Test results reported in ChEMBL document CHEMBL4261561, “Thiosemicarbazone-based selective proliferation inactivators inhibit gastric cancer cell growth, invasion, and migration” (Medchemcomm, 2017).

Key:
Format in all cases: functional, cell-based
MGC-803 = assay: Antiproliferative activity against human MGC803 cells after 72 hrs by MTT assay; details: MGC-803, 72 h
Procedure, shortened: (§1)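 Exponentially growing cells were seeded at about 3×10^3 per well and left 24 h, then given fresh medium with a range of compound concentrations for 72 h. MTT solution (5 mg/mL) was added for another 4 h. Medium was removed, formazan was dissolved in DMSO, and absorbance was read at 570 nm. IC50 was derived statistically.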

SMMC-7721 = assay: Antiproliferative activity against human SMMC7721 cells after 72 hrs by MTT assay; details: SMMC-7721, 72 h; procedure, shortened: as §1
MCF7 = assay: Antiproliferative activity against human MCF7 cells after 72 hrs by MTT assay; details: MCF7, 72 h; procedure, shortened: as §1

IC50 (MGC-803)	IC50 (SMMC-7721)	IC50 (MCF7)	SMILES
16.3 µM	35.3 µM	> 64 µM	Oc1ccc(Cl)cc1/C=N/NC(=S)N1CCOCC1
> 64 µM	> 64 µM	> 64 µM	C/C(=N\NC(=S)N1CCOCC1)c1ccccc1N
58.4 µM	> 64 µM	> 64 µM	C/C(=N\NC(=S)N1CCN(C(=O)OC(C)(C)C)CC1)c1cc(Cl)ccc1O
20.4 µM	32.6 µM	> 64 µM	Oc1c(Br)cc(Br)cc1/C=N/NC(=S)N1CCOCC1
29.2 µM	37.3 µM	> 64 µM	Oc1ccccc1/C=N/NC(=S)N1CCOCC1
> 64 µM	> 64 µM	> 64 µM	COc1cc(/C=N/NC(=S)N2CCOCC2)cc(OC)c1OC
32.6 µM	> 64 µM	> 64 µM	S=C(N/N=C/c1ccc2ccccc2c1)N1CCOCC1
10.2 µM	27.3 µM	41.9 µM	CC(C)(C)OC(=O)N1CCN(C(=S)N/N=C/c2ccccc2O)CC1
> 64 µM	44.9 µM	> 64 µM	Oc1ccc2ccccc2c1/C=N/NC(=S)N1CCOCC1
